{"source": "ChEMBL document CHEMBL5705885", "about": "“CYT387, a selective JAK1/JAK2 inhibitor: in vitro assessment of kinase selectivity and preclinical studies using cell lines and primary cells from polycythemia vera patients” (Leukemia, 2009)", "key": {"Aurora kinase C": {"molecular_target": "Aurora kinase C (Homo sapiens, UniProt Q9UQB9)", "sequence (Q9UQB9 whole entry)": "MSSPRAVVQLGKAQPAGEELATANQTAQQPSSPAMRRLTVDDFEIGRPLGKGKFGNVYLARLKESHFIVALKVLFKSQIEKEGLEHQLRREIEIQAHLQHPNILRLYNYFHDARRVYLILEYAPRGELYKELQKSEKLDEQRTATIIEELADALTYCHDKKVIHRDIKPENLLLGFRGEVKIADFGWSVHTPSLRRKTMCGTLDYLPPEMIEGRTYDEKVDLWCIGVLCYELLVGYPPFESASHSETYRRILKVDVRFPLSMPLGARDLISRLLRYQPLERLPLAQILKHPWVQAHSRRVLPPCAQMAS", "assay": "Inhibition of AURKC (unknown origin)"}, "[1]": {"molecular_target": "Cyclin-dependent kinase 1/cyclin B1 (Homo sapiens, UniProt P06493)", "assay": "Inhibition of CDK1/cyclin B (unknown origin)", "type": "protein-complex assay"}, "[2]": {"molecular_target": "Homeodomain-interacting protein kinase 1 (Homo sapiens, UniProt Q86Z02)", "sequence (Q86Z02 whole entry)": "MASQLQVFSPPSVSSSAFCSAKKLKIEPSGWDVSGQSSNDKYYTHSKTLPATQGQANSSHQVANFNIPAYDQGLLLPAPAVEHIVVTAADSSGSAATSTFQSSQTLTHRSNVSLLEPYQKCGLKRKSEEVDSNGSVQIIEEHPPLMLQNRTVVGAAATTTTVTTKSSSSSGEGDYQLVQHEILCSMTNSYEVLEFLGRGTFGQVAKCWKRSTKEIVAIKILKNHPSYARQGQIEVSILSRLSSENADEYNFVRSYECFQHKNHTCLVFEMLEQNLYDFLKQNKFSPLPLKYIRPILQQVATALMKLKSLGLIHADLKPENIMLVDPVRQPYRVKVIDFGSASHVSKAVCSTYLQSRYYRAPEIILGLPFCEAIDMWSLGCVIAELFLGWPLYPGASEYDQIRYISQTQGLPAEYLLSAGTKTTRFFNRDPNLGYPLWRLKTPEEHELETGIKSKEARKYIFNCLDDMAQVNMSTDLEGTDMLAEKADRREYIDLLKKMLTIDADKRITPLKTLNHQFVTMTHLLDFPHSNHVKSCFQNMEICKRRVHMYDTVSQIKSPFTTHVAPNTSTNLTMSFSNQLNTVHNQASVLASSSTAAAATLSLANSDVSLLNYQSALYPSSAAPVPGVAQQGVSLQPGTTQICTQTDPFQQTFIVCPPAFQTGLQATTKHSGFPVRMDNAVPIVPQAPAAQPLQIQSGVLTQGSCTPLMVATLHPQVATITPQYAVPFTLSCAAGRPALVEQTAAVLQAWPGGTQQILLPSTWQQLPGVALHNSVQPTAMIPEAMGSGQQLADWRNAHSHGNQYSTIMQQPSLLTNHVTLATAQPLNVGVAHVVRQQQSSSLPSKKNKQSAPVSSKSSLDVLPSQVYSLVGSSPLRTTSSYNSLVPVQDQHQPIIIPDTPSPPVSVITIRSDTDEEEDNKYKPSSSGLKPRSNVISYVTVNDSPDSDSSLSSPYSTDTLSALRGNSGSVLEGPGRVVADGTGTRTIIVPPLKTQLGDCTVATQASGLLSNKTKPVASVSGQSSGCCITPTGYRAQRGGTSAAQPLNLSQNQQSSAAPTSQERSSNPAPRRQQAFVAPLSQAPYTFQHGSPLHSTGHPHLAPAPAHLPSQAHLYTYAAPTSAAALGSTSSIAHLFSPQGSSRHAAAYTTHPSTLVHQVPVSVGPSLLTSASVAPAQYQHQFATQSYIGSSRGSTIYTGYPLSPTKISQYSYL", "assay": "Inhibition of HIPK1 (unknown origin)"}, "[3]": {"molecular_target": "Mitogen-activated protein kinase kinase kinase 9 (Homo sapiens, UniProt P80192)", "assay": "Inhibition of MAP3K9 (unknown origin)"}, "[4]": {"molecular_target": "Mitogen-activated protein kinase 1 (Homo sapiens, UniProt P28482)", "sequence (P28482 whole entry)": "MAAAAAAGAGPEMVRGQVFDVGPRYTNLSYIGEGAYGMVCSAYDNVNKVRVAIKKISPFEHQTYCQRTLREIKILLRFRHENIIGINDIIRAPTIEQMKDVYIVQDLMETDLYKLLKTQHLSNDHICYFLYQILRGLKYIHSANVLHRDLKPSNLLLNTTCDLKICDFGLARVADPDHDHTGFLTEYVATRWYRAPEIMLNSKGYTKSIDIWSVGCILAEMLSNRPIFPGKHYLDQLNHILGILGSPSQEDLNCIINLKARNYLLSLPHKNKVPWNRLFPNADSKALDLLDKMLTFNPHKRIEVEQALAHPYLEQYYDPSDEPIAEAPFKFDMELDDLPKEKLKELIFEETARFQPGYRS", "assay": "Inhibition of MAPK1 (unknown origin)"}, "[5]": {"molecular_target": "Serine/threonine-protein kinase N1 (Homo sapiens, UniProt Q16512)", "assay": "Inhibition of PKN1 (unknown origin)"}, "[6]": {"molecular_target": "T1, Protein kinase C gamma type (Homo sapiens, UniProt P05129)", "assay": "Inhibition of PRKCG (unknown origin)"}, "[7]": {"molecular_target": "T2, Ribosomal protein S6 kinase beta-1 (Homo sapiens, UniProt P23443)", "assay": "Inhibition of RPS6KB1 (unknown origin)"}, "[8]": {"molecular_target": "T3, Tyrosine-protein kinase SYK (Homo sapiens, UniProt P43405)", "assay": "Inhibition of SYK (unknown origin)"}, "[9]": {"molecular_target": "Tyrosine-protein kinase receptor TYRO3 (Homo sapiens, UniProt Q06418)", "assay": "Inhibition of TYRO3 (unknown origin)"}, "[10]": {"molecular_target": "RAC-alpha serine/threonine-protein kinase (Homo sapiens, UniProt P31749)", "assay": "Inhibition of AKT1 (unknown origin)"}, "[11]": {"molecular_target": "Dual specificity tyrosine-phosphorylation-regulated kinase 3 (Homo sapiens, UniProt O43781)", "assay": "Inhibition of DYRK3 (unknown origin)"}, "Ephrin type-A receptor 2": {"molecular_target": "Ephrin type-A receptor 2 (Homo sapiens, UniProt P29317)", "assay": "Inhibition of EPHA2 (unknown origin)"}, "Ephrin type-A receptor 8": {"molecular_target": "Ephrin type-A receptor 8 (Homo sapiens, UniProt P29322)", "assay": "Inhibition of EPHA8 (unknown origin)"}, "[12]": {"molecular_target": "Vascular endothelial growth factor receptor 1 (Homo sapiens, UniProt P17948)", "assay": "Inhibition of FLT1 (unknown origin)"}, "Rhodopsin kinase GRK7": {"molecular_target": "Rhodopsin kinase GRK7 (Homo sapiens, UniProt Q8WTQ7)", "assay": "Inhibition of GRK7 (unknown origin)"}, "[13]": {"molecular_target": "Mitogen-activated protein kinase 12 (Homo sapiens, UniProt P53778)", "assay": "Inhibition of MAPK12 (unknown origin)"}, "[14]": {"molecular_target": "Mitogen-activated protein kinase 3 (Homo sapiens, UniProt P27361)", "assay": "Inhibition of MAPK3 (unknown origin)"}, "[15]": {"molecular_target": "Serine/threonine-protein kinase Nek2 (Homo sapiens, UniProt P51955)", "assay": "Inhibition of NEK2 (unknown origin)"}, "[16]": {"molecular_target": "Serine/threonine-protein kinase PAK 2 (Homo sapiens, UniProt Q13177)", "assay": "Inhibition of PAK2 (unknown origin)"}, "[17]": {"molecular_target": "PAS domain-containing serine/threonine-protein kinase (Homo sapiens, UniProt Q96RG2)", "assay": "Inhibition of PASK (unknown origin)"}, "[18]": {"molecular_target": "Protein kinase C alpha type (Homo sapiens, UniProt P17252)", "assay": "Inhibition of PRKCA (unknown origin)"}, "[19]": {"molecular_target": "Ribosomal protein S6 kinase alpha-5 (Homo sapiens, UniProt O75582)", "assay": "Inhibition of RPS6KA5 (unknown origin)"}, "[20]": {"molecular_target": "Serine/threonine-protein kinase Sgk3 (Homo sapiens, UniProt Q96BR1)", "assay": "Inhibition of SGKL (unknown origin)"}, "[21]": {"molecular_target": "Proto-oncogene tyrosine-protein kinase Src (Homo sapiens, UniProt P12931)", "sequence (P12931 2-536 limits assumed)": "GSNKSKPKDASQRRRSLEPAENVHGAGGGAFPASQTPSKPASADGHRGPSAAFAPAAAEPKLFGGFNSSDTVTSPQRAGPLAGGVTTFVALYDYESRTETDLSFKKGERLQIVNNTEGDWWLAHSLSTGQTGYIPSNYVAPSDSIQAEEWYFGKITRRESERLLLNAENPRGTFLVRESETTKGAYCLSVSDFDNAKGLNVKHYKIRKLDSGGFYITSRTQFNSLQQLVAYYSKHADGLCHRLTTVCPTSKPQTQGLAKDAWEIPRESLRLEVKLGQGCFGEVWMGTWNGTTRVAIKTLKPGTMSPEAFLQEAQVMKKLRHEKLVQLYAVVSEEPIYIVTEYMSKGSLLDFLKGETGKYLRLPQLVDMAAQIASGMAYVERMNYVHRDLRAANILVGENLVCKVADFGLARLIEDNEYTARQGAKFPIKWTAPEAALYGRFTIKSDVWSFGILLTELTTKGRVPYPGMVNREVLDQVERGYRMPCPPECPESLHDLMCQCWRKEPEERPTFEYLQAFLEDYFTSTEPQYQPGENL", "assay": "Inhibition of SRC (unknown origin)"}, "[22]": {"molecular_target": "Testis-specific serine/threonine-protein kinase 2 (Homo sapiens, UniProt Q96PF2)", "assay": "Inhibition of STK22B (unknown origin)"}, "BaF3 [23]": {"system": "BaF3", "assay": "Antiproliferative activity against mouse BaF3 cells harboring TEL-JAK2 measured after 72 hrs by Alamar blue staining based analysis", "type": "functional, cell-based", "conditions": "BaF3, 72 h", "procedure,_shortened": "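Murine Ba/F3 cells carrying TEL/JAK2 or TEL/JAK3 fusions, grown in DMEM with 10% fetal calf serum. Compound stocks in DMSO were diluted in culture medium. Proliferation was read by Alamar Blue after 72 h incubation at 37 °C under 5% CO2.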"}, "BaF3 [24]": {"system": "BaF3", "assay": "Antiproliferative activity against mouse BaF3 cells harboring MPLW515L measured after 72 hrs by Alamar blue staining based analysis", "type": "functional, cell-based", "conditions": "BaF3, 72 h", "procedure,_shortened": "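Ba/F3 murine cells expressing JAK2V617F or MPLW515L. Compound stocks in DMSO were diluted into culture medium. After 72 h at 37 °C in 5% CO2, proliferation was quantified with the Alamar Blue assay.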"}, "MV4-11": {"system": "MV4-11", "assay": "Antiproliferative activity against human MV4-11 cells measured after 72 hrs by Alamar blue staining based analysis", "type": "functional, cell-based", "conditions": "MV4-11, 72 h", "procedure,_shortened": "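Cells were exposed for 72 h at 37 °C under 5% CO2 to compound made up as DMSO stock and diluted in culture medium. Proliferation was then read by Alamar Blue.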"}, "[25]": {"molecular_target": "Serine/threonine-protein kinase D3 (Homo sapiens) (UniProt O94806)", "conditions": "dose 100.0 nM"}, "[26]": {"molecular_target": "Serine/threonine-protein kinase TBK1 (Homo sapiens) (UniProt Q9UHD2)", "sequence (Q9UHD2 whole entry)": "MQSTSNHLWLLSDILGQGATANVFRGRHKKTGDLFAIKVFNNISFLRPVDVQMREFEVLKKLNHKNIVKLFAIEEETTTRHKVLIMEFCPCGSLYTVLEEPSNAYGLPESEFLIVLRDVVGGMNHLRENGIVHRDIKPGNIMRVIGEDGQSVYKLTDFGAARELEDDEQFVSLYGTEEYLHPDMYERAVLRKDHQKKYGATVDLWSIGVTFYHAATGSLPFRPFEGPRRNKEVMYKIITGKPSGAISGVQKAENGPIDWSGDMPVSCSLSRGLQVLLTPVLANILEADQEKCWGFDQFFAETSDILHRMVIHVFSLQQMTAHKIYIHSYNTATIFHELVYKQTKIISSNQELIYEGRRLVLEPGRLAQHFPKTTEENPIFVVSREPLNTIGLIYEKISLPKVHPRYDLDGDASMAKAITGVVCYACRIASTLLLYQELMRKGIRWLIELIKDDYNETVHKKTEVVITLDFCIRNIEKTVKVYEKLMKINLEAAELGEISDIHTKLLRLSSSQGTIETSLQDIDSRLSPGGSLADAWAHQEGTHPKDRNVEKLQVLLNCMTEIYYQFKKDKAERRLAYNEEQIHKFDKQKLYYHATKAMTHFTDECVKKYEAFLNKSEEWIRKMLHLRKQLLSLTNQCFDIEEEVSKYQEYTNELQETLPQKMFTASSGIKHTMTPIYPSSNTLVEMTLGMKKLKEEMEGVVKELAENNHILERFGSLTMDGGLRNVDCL", "conditions": "dose 100.0 nM"}, "[27]": {"molecular_target": "Tyrosine-protein kinase ABL1 (Homo sapiens) (UniProt P00519)", "conditions": "dose 100.0 nM"}, "[28]": {"molecular_target": "Serine/threonine-protein kinase BRSK1 (Homo sapiens) (UniProt Q8TDC3)", "sequence (Q8TDC3 whole entry)": "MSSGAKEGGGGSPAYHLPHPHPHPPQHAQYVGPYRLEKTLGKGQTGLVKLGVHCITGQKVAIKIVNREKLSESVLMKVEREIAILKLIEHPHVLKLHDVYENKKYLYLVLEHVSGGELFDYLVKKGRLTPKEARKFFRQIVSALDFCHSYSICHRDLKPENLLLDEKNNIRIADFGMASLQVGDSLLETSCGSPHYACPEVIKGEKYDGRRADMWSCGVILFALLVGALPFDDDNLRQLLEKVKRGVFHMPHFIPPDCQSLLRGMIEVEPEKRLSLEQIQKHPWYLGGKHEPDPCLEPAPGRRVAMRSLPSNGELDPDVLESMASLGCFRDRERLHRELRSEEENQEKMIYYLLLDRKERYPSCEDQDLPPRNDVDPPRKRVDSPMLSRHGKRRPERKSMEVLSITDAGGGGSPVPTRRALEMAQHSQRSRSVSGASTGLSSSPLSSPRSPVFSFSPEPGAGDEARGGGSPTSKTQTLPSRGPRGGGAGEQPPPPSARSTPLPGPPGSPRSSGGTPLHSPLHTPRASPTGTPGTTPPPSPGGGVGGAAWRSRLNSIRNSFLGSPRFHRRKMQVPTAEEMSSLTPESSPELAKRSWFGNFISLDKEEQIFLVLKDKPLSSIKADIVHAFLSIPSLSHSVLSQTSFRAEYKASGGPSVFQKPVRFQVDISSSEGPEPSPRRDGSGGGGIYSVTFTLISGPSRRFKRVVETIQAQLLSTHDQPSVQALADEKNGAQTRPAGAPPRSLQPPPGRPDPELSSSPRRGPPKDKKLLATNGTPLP", "conditions": "dose 100.0 nM"}, "[29]": {"molecular_target": "Cyclin-dependent kinase 5/CDK5 activator 1 (Homo sapiens) (UniProt Q00535+Q15078)", "conditions": "dose 100.0 nM"}, "[30]": {"molecular_target": "Ephrin type-B receptor 1 (Homo sapiens) (UniProt P54762)", "conditions": "dose 100.0 nM"}, "[31]": {"molecular_target": "Vascular endothelial growth factor receptor 2 (Homo sapiens, UniProt P35968)", "conditions": "dose 100.0 nM"}, "[32]": {"molecular_target": "Tyrosine-protein kinase Mer (Homo sapiens) (UniProt Q12866)", "conditions": "dose 100.0 nM"}, "[33]": {"molecular_target": "High affinity nerve growth factor receptor (Homo sapiens, UniProt P04629)", "conditions": "dose 100.0 nM"}, "[34]": {"molecular_target": "BDNF/NT-3 growth factors receptor (Homo sapiens, UniProt Q16620)", "conditions": "dose 100.0 nM"}, "[35]": {"molecular_target": "Platelet-derived growth factor receptor alpha (Homo sapiens, UniProt P16234)", "sequence (P16234 whole entry)": "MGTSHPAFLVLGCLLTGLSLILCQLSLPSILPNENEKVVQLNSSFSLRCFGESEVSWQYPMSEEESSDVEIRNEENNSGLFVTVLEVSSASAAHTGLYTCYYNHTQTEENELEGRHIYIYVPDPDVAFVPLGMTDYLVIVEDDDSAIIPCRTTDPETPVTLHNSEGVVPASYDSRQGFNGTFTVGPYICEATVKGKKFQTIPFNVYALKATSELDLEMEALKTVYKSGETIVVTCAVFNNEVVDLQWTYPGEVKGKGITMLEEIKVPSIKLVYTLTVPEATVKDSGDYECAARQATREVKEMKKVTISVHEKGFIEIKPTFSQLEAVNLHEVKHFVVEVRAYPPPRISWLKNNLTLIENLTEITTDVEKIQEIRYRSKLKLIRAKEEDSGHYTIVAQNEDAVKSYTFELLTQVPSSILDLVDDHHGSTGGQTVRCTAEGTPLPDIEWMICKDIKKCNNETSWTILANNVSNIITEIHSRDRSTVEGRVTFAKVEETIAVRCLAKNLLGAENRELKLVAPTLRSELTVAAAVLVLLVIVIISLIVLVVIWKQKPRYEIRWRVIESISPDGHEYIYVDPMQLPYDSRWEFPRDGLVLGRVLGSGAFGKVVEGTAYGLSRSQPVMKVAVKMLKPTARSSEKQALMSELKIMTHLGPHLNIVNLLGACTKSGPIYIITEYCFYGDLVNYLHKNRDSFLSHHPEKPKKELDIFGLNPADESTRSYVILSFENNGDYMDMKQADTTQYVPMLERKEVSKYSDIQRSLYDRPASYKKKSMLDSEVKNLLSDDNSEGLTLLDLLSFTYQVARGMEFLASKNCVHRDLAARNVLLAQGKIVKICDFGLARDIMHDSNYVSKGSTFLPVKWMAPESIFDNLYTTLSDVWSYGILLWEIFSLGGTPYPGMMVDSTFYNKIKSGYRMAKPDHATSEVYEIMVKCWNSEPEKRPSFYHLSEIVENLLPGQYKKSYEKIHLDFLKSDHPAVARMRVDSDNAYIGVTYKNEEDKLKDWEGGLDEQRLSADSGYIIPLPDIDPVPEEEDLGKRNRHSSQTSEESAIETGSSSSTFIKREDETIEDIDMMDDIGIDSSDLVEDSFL", "conditions": "dose 100.0 nM"}, "[36]": {"molecular_target": "T1, Protein kinase C gamma type", "conditions": "dose 100.0 nM"}, "[37]": {"molecular_target": "T2, Ribosomal protein S6 kinase beta-1", "conditions": "dose 100.0 nM"}, "[38]": {"molecular_target": "T3, Tyrosine-protein kinase SYK", "conditions": "dose 100.0 nM"}, "[39]": {"molecular_target": "Tyrosine-protein kinase receptor TYRO3 (Homo sapiens) (UniProt Q06418)", "conditions": "dose 100.0 nM"}}, "data": [{"smiles": "N#CCNC(=O)c1ccc(-c2ccnc(Nc3ccc(N4CCOCC4)cc3)n2)cc1", "note": "[MOMELOTINIB]", "values": [{"measurement": "IC50", "setting": "Aurora kinase C", "result": "< 1", "unit": "µM"}, {"measurement": "IC50", "setting": "[1]", "result": "< 1", "unit": "µM"}, {"measurement": "IC50", "setting": "[2]", "result": "< 1", "unit": "µM"}, {"measurement": "IC50", "setting": "[3]", "result": "< 1", "unit": "µM"}, {"measurement": "IC50", "setting": "[4]", "result": "< 1", "unit": "µM"}, {"measurement": "IC50", "setting": "[5]", "result": "< 1", "unit": "µM"}, {"measurement": "IC50", "setting": "[6]", "result": "< 1", "unit": "µM"}, {"measurement": "IC50", "setting": "[7]", "result": "< 1", "unit": "µM"}, {"measurement": "IC50", "setting": "[8]", "result": "< 1", "unit": "µM"}, {"measurement": "IC50", "setting": "[9]", "result": "< 1", "unit": "µM"}, {"measurement": "IC50", "setting": "[10]", "result": "> 1", "unit": "µM"}, {"measurement": "IC50", "setting": "[11]", "result": "> 1", "unit": "µM"}, {"measurement": "IC50", "setting": "Ephrin type-A receptor 2", "result": "> 1", "unit": "µM"}, {"measurement": "IC50", "setting": "Ephrin type-A receptor 8", "result": "> 1", "unit": "µM"}, {"measurement": "IC50", "setting": "[12]", "result": "> 1", "unit": "µM"}, {"measurement": "IC50", "setting": "Rhodopsin kinase GRK7", "result": "> 1", "unit": "µM"}, {"measurement": "IC50", "setting": "[13]", "result": "> 1", "unit": "µM"}, {"measurement": "IC50", "setting": "[14]", "result": "> 1", "unit": "µM"}, {"measurement": "IC50", "setting": "[15]", "result": "> 1", "unit": "µM"}, {"measurement": "IC50", "setting": "[16]", "result": "> 1", "unit": "µM"}, {"measurement": "IC50", "setting": "[17]", "result": "> 1", "unit": "µM"}, {"measurement": "IC50", "setting": "[18]", "result": "> 1", "unit": "µM"}, {"measurement": "IC50", "setting": "[19]", "result": "> 1", "unit": "µM"}, {"measurement": "IC50", "setting": "[20]", "result": "> 1", "unit": "µM"}, {"measurement": "IC50", "setting": "[21]", "result": "> 1", "unit": "µM"}, {"measurement": "IC50", "setting": "[22]", "result": "> 1", "unit": "µM"}, {"measurement": "IC50", "setting": "BaF3 [23]", "result": 0.724, "unit": "µM"}, {"measurement": "IC50", "setting": "BaF3 [24]", "result": 0.2, "unit": "µM"}, {"measurement": "IC50", "setting": "MV4-11", "result": 3, "unit": "µM"}, {"measurement": "inhibition", "setting": "[25]", "result": "> 50", "unit": "%"}, {"measurement": "inhibition", "setting": "[26]", "result": "> 50", "unit": "%"}, {"measurement": "inhibition", "setting": "[27]", "result": "< 50", "unit": "%"}, {"measurement": "inhibition", "setting": "[28]", "result": "< 50", "unit": "%"}, {"measurement": "inhibition", "setting": "[29]", "result": "< 50", "unit": "%"}, {"measurement": "inhibition", "setting": "[30]", "result": "< 50", "unit": "%"}, {"measurement": "inhibition", "setting": "[31]", "result": "< 50", "unit": "%"}, {"measurement": "inhibition", "setting": "[32]", "result": "< 50", "unit": "%"}, {"measurement": "inhibition", "setting": "[33]", "result": "< 50", "unit": "%"}, {"measurement": "inhibition", "setting": "[34]", "result": "< 50", "unit": "%"}, {"measurement": "inhibition", "setting": "[35]", "result": "< 50", "unit": "%"}, {"measurement": "inhibition", "setting": "[36]", "result": "< 50", "unit": "%"}, {"measurement": "inhibition", "setting": "[37]", "result": "< 50", "unit": "%"}, {"measurement": "inhibition", "setting": "[38]", "result": "< 50", "unit": "%"}, {"measurement": "inhibition", "setting": "[39]", "result": "< 50", "unit": "%"}]}]}
